In the EternaBench riboswitch data:

Tested on: MS2 coat protein
Assay: apparent Kd, MS2 coat protein; higher = weaker binding; RNA-MaP array; FMN 200 µM where present
Method in brief: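 Two titrations, one without ligand and one with constant ligand, were run with SNAP-549-labelled MS2 coat protein from 0.7 or 1.5 nM, doubling to 3 µM. The targets were designs transcribed by stalled E. coli RNA polymerase on Illumina sequencing-chip clusters, in 100 mM Tris-HCl pH 7.5, 80 mM KCl, 4 mM MgCl2, BSA, DTT, yeast tRNA and Tween-20. The apparent Kd is the median of filtered per-cluster binding-curve fits, with green signal normalised to red-channel RNA signal and control-cluster median Fmax.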

[1] = designed as: ON switch for flavin mononucleotide, no ligand
[2] = ligand present: flavin mononucleotide, designed as: ON switch for flavin mononucleotide
[3] = designed as: OFF switch for flavin mononucleotide, no ligand
[4] = ligand present: flavin mononucleotide, designed as: OFF switch for flavin mononucleotide

Sequence	apparent Kd [1]	apparent Kd [2]	apparent Kd [3]	apparent Kd [4]
CGCUGUCAUGCAGGAUAUGCAUUGGAUUACAAUGCAGAAGGGCGAUUACAUGAGGAUCACCCAUGUGUAGACAGUGAAGAAAAG	145 nM	13.8 nM		
UUGUGCUUAGAGAAGGUUCAAACUACAUAUUGCGCACAUGAGGAUCACCCAUGUUGGUGAAUAAGAAAGGAUAUUUGACUGUAU			131 nM	98 nM
GGAUCGAAUGUGAGGAUAUGCUGGUCCUUGGAUCAGCAGAAGGCACAUGAGGAUCACCCAUGUGUUCCCGGUCC			79.5 nM	716 nM
UUAUUAUAUGUAGGAUAUGCAUAUUAUUAUUGUGCAGAAGGACAUGAGGAUCACCCAUGUAUAUUAUUAUUAUAUAUUAUAUAU			30.9 nM	49.7 nM
UUGUUGUGUGUAGGAUAUGCGUGUUAUUAUUAUGCAGAAGGACAUGAGGAUCACCCAUGUGUAUUGUUAUUAUAUAUUAUAUAU			21.4 nM	22.5 nM
AAAAAUGGAGGAUAUACAUGAGGAUCACCCAUGUGUGGCUAUACUAUGUGCUCUUCAGGUAGAAGGCCAAAAAA			42.6 nM	201 nM
UGGUACUUGGGAGGAUAUGGGAAGAUACAUGAGGAUCACCCAUGUUUAAGAAUGCCGAGAGGCAACUAGAAGGCCCUAGUACCU	493 nM	20 nM		
GGCGGGCGGGAGGAUAUUCGGGCUGUUUGGCUUGGAGAAGGCUCGACAUGAGGAUCACCCAUGUUUGGGUCGUC			18 nM	37.8 nM
AAUGUAUCCUCGGGAUCCACAUGAGGAUCACCCAUGUAGACUCAGGAUAUCCAAUGCGUUGGCAGGGAGAAGGGAGCUCGCAUG			33.7 nM	38.7 nM
UUUAUAAAUUAGAAGGCAUGAUGAAUUACAAUAGACAUGAGGAUCACCCAUGUGUAUUCAUGUCAUGAGGAUAUAGUCAUAUAU	8.91 nM	6.45 nM		
CAGCAAAAGUAGAAGGCAGUACUGAUUCAGUACUGAGGAUAUACAUGAGGAUCACCCAUGUGUUCCAGCUGAAUAAUAAAAUAA			8.89 nM	116 nM
GGGUCACAUGAGGAUCACCCAUGUGAGGAUAUGAUACUAUGUACUUCGGUACAUAGUAUCAGAAGGCACAUAAA			36.6 nM	123 nM
ACUGGUCGAGGAUAUGCAUUCGUGCUUCGGCACGUAAGGUCACAUGAGGAUCACCCAUGUAGAAGGCGACCAGU			18.2 nM	36.9 nM
GUGUACGGAGGAUAUGUAUGGGCAGGCUGACCUGCAGCUUCACAUGAGGAUCACCCAUGUAGAAGGCUGUGCAC			12.1 nM	24.2 nM
CGCAAACAUGAGGAUCACCCAUGUGAGGAUAUGUGAGCACGAGAAAGAUAAAGUGAGCACAGAAGGCACAAGCG			60.4 nM	62.9 nM
GUGUCUUGGGAGAAGGCCGAUAGCAAAGCUAUCGGAGGAUAUUCAUACCGGAAACGGACAUGAGGAUCACCCAUGUGGCACAAA	1130 nM	36.8 nM		
GCAUGUAAGCAGAAGGGCAGAUAUUUUGAUACUGCAGGAUAUGCAGAAUCAUAUCCACAUGAUAACAUGAGGAUCACCCAUGUA			32.3 nM	29 nM
UGUCGGAUCAGAGGAUAUUACAUGAGGAUCACCCAUGUAUGAACCAAUAGCUGGAAACAGCAAUGUAAGAAGGCUGCUCCGACA			11.4 nM	160 nM
GCGACGGCGAAAGGAUAUCAAAAUCAACAGUGUUGAGAAGGUUCUCCGAGGGUCGCACAUGAGGAUCACCCAUGUCGCGAAUCU	13.1 nM	10.3 nM		
GUAGCAUAGUCAGGAUAUUCAUAUAAUAAAUAAACAUGAGGAUCACCCAUGUGGCGAAAGCCUUGGGAGAAGGGACAAUGCUAC	1210 nM	90.2 nM		
AUCAGCUCGUCAGGAUAUACGUCACUGCGUCAGCAGUGUGGUAAGAUCACAUGAGGAUCACCCAUGUAGAAGGGACGAGUUGAU			13.6 nM	310 nM
UGGAUGUAAGAGAAGGAGGACUUCAUGAGGAUCACCCAUGUGUUAGUACUUAGGAUAUUUGACAACAUGAGGAUCACCCAUGUC	75.6 nM	67.8 nM		
UACAAUGGAGGAUAUAUGGUCAUACACAUGAGGAUCACCCAUGUCGCGAGUCGUGUAUCCAUAGAAGGCUGUAGUG			13.7 nM	15.6 nM
UAUUUUAACUAAGGAUAUCUGUAUUUUGUUGAAACAUGAGGAUCACCCAUGUUCAUGAAAUUAUAGGAGAAGGUAGAUGAAUAA	6.65 nM	4.95 nM		
AAAUAGCUUGAGGAUAUUGGAUUGGAUUCAGUGCGAGAAGGCAAGACAUGAGGAUCACCCAUGUUGUGUUGGGA			47.2 nM	90 nM
GACUUGUUAGGAUAUCUUACAUUUGCAUCAUAGUUACCAUUGGAGAAGGGACAUGAGGAUCACCCAUGUUUGGU			40 nM	39.8 nM
CGCUCACAUGAGGAUCACCCAUGUCCUAGGAGGUCAGGAUAUAGCCCGCAUCCGCUGCGGCUAGAAGGGACAGCUG	203 nM	68.6 nM		
GUUACAUGAGGAUCACCCAUGUAUGUGUGGGAGUAAGUGUCUUAGGAUAUCUAUGAUUUAAAUUAAGAGAAGGAAGAUUGUUGU	101 nM	117 nM		

Sequence	apparent Kd [1]	apparent Kd [2]	apparent Kd [3]	apparent Kd [4]
UAGUGAUUGCAAGGAUAUGCUAGUUUUUAUUUGUGUUUGAUAUCUAACAUGAGGAUCACCCAUGUGCAGAAGGUGCUUGAUUUG	87.8 nM	107 nM		
AAUAGUGGAGGAUAUACAUGAGGAUCACCCAUGUAGAAAGGAAGUGUAUAUAUGGCGUGUAGAAGGCCAAAUAA			36.4 nM	34.1 nM
GACAUUGACAAGAAGGCAAACAUGAGGAUCACCCAUGUUCUGCAUGUAUAUUGAGGAUAUUGCCAAUGUAUGUGGAUCACCCAA			6.25 nM	15.2 nM
AUUUAGUGCGAGAAGGCGUGGUCACAUGAGGAUCACCCAUGUCAGUACACGAGGAUAUCGAUUCGCUGUGUAAACACAAGCGAC	80.7 nM	6.67 nM		
GAGCGAAAGCUCAAUGUCGAUAGCAGAAGGAUAUGAAAACAUGAAAUAACAUGAGGAUCACCCAUGUAGGAUAUGCUAUCGACU			7.41 nM	14 nM
UGGUAACAUGAGGAUCACCCAUGUCAGGAUAUCAGGAAGAGGAGAGGAGAGGAGAAGAUGAGAAGGGACUAUAU			27.2 nM	21.9 nM
CAAUAAGACACAGGAUAUCCAGACAGGGAAGAUGGAGAAGGGUGAUCAGAAAAGACAUGAGGAUCACCCAUGUCUCGUGCGAUG	631 nM	282 nM		
ACGGCUAACCCAGUUUGAAUCUCAAGAAGGGUACACUGGGCAAGGUACAUGAGGAUCACCCAUGUACAGGAUAUUGAGAUGAGA			48.4 nM	74 nM
UUCCUACAUGAGGAUCACCCAUGUCAGGAUAUCUCCUCACUGCGCUUGCGCAGUGAAUAGAGAAGGGACAGGCU			14.9 nM	19.3 nM
UCGGCCGCCGUGAGGAUAUGCCCGCGCGCCCGCGGGCAGAAGGCACAUGAGGAUCACCCAUGUCCCGCGGCACU			15.4 nM	27.4 nM
ACUAGAUGAGGAUAUGCAUAUUUUCGUGUUCUUCUAGAUUAACAUGAGGAUCACCCAUGUAGAAGGCGUCAAUA			16.1 nM	18.9 nM
GCGUAACAUGAGGAUCACCCAUGUACUCGAGAAUUCGAGUGUAGAAGGGUGACCGGUCGUUUGGCACAGGAUAUACACGCUGUG	31.5 nM	12 nM		
GAUUAGUGAGGAUAUGGUAAAGAUAAGAUGAUGAAAGAACUCCAGAAGGCACAUGAGGAUCACCCAUGUAGUAU			17.4 nM	21.6 nM
CUGGAAUACAGACAUGAGGAUCACCCAUGUUUAAGGGAGGCACAGGAUAUGUCGACGCACCAUAGACAGAAGGGUGACUUGCUU	47.8 nM	20.3 nM		
UCGUUGUCAGGAUAUCGUUAAUUUAGUUGUUUGUAUUAGUUCGAGAAGGGACAUGAGGAUCACCCAUGUUUGCU			30.1 nM	70.9 nM
UGACUGAUAUAGAAGGGUAUGUGGGAAUUACAUGAGGAUCACCCAUGUUUUAUAGGAUAUGUAUAUAGAAUUUAAUCAAGUUUA			40.5 nM	37.1 nM
UUUAGUUUAGGAUAUGUAGACGUUAACAUGAGGAUCACCCAUGUAGAUCCUGAAUUGGCUACAGAAGGAAGCAUUU			285 nM	531 nM
ACCAUUUACUAAUUAUCUAUACAUGAGGAUCACCCAUGUUAAGAGGAUAUCAUCGUUCGCCGCGAUGAGAAGGCUUAGCAUUCG			48.8 nM	154 nM
UGUGUGAGACAGGAUAUGCCGGAUGAAUUGCUGGUAGAAGGGUCUACAUGAGGAUCACCCAUGUGGCCGGUUGG			16.8 nM	24.8 nM
UUAUUAUGUGUAGGAUAUGCAUAUUAUCAUUAUGCAGAAGGACAUGAGGAUCACCCAUGUAUAUUAUUAUUAUAUAUUAUAUAU			15.5 nM	12.6 nM
ACAUUUAAUACAGGAUAUGUAUGUAUACAAUAGAUUGGUUUUAUCACAUCAACAGAAGGGUAGAACAUGAGGAUCACCCAUGUA	114 nM	79.8 nM		
UCAUACAUUCGAGGAUAUCGGUGAUAACUCUAACGAGAAGGCGAUUUAAAACAUAAUGCUGUAGACAUGAGGAUCACCCAUGUA	416 nM	146 nM		
GGAGCACACAUUAACAUGAGGAUCACCCAUGUCAAAAGACAUGAGGAUAUGGAUCCGAAAAGGACCCAGAAGGCAUGGUGCUCC	427 nM	21.8 nM		
AUAAAACAUGAGGAUCACCCAUGUAAAAAUAUGGGAGGAUAUGCGAAAUAAAAUAAAUAAGCAGAAGGCCUAAAAA	50.4 nM	23.7 nM		
GUAAUAAAGAUCCAAUUAUACAACAUGAGGAUCACCCAUGUGCAGGAUAUCGUGUGUUUUUUAUUCGAGAAGGGCAAAUUCAUU			51.9 nM	146 nM
AAUAACAGAGGAUAUACUAUUUUAUGUAUUUAUUAUUUUAAACAUGAGGAUCACCCAUGUAGAAGGCUGAGUAA			23.8 nM	21.3 nM
GCUGCAUAGGCAGGAUAUACAAUAAUUCGAAUAAAAUAUAACGAAUUAACAUGAGGAUCACCCAUGUAGAAGGGCCUGUGCAGU			6.32 nM	10.4 nM
